Measurements reported in ChEMBL document CHEMBL1158554, “3,5-Diaryl-1H-pyrazole as a molecular scaffold for the synthesis of apoptosis-inducing agents” (2010).
One block for each compound: values may come before it. Activity calls are given as the source filed them. The rule behind the calls is not given here.

Legend:
[1] = test system: AGS; assay: Growth inhibition of human AGS cells after 48 hrs by MTT assay; format: functional
In short: (§1)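 Cells seeded 3000/well (OVCA, SW620, H460) or 5000/well (AGS), grown 24 h, then exposed to serial dilutions (DMSO stock) for 48 h at 37 °C, 5% CO2. MTT (2 mg/ml in PBS) added for 2 h; formazan dissolved in DMSO and read at 570 nm. Inhibition = (1 − At/Ac)×100 vs vehicle; GI50 interpolated from dose–response curves; four to six separate experiments, mean ± SEM.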

[2] = test system: OVCAR; assay: Induction of apoptosis in human OVCAR cells assessed as increase in cleaved caspase-9 level at 1.2 to 5 uM after 16 hrs by Western blot analysis; format: functional, cell-based
In short: (§2)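 OVCA cells treated 16 h (vehicle 1% DMSO), washed in PBS, lysed; 50 ug protein run on 15% SDS-PAGE, transferred to nitrocellulose, blocked overnight at 4 °C in TBST/5% milk. Probed with anti-PARP (1:500), anti-cleaved caspase-3, anti-cleaved caspase-9, anti-phospho-Akt, anti-Akt, anti-beta-actin (1:1000), then secondary IgG 1:10,000 for 1 h at room temperature; ECL detection. Total Akt used as reference for phospho-Akt.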

[3] = test system: OVCAR; assay: Cell cycle arrest in human OVCAR cells assessed as accumulation at sub-G1 phase at 1.2 uM after 24 hrs by propidium iodide staining-based FACS analysis; format: functional
In short: (§3)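 OVCA cells given 0.5% DMSO or compound for 24 h, harvested, PBS-rinsed, fixed in 80% ethanol and held at −20 °C until analysis. Propidium iodide DNA staining and flow cytometry; apoptotic nuclei scored as the subdiploid (sub-G1) peak, given as percent of the whole population. Untreated cells served as blank.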

[4] = test system: OVCAR; assay: Growth inhibition of human OVCAR cells after 48 hrs by MTT assay; format: functional; in short: as §1
[5] = biological target: RAC-alpha serine/threonine-protein kinase (Homo sapiens) (UniProt P31749); assay: Inhibition of Akt phosphorylation in human OVCAR cells at 1.2 to 5 uM after 16 hrs by Western blot analysis; format: cell-based; in short: as §2
Sequence of RAC-alpha serine/threonine-protein kinase (Homo sapiens) (P31749 whole entry): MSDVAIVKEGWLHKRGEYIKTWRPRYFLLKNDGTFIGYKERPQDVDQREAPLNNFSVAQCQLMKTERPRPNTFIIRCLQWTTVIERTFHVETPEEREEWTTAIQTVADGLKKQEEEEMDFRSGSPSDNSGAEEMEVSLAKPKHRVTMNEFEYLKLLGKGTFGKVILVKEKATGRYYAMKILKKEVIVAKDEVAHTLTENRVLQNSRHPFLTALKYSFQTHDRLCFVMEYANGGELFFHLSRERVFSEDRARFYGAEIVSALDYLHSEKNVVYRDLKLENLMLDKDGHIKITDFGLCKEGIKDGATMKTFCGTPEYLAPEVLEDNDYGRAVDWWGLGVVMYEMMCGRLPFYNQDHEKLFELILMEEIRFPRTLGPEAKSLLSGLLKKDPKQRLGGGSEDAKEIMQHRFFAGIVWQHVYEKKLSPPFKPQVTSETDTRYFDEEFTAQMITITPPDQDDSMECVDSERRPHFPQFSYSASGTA

[6] = test system: OVCAR; assay: Induction of apoptosis in human OVCAR cells assessed as increase in cleaved caspase-3 level at 1.2 to 5 uM after 16 hrs by Western blot analysis; format: functional, cell-based; in short: as §2
[7] = test system: OVCAR; assay: Induction of apoptosis in human OVCAR cells assessed as PARP cleavage at 1.2 to 5 uM after 16 hrs by Western blot analysis; format: functional, cell-based; in short: as §2
[8] = test system: OVCAR; assay: Cell cycle arrest in human OVCAR cells assessed as accumulation at sub-G1 phase at 2.5 uM after 24 hrs by propidium iodide staining-based FACS analysis; format: functional; in short: as §3
[9] = test system: OVCAR; assay: Cell cycle arrest in human OVCAR cells assessed as accumulation at sub-G1 phase at 5 uM after 24 hrs by propidium iodide staining-based FACS analysis; format: functional; in short: as §3
[10] = test system: SW-620; assay: Growth inhibition of human SW620 cells at 40 uM after 48 hrs by MTT assay; format: functional, cell-based
In short: (§4)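 MTT growth inhibition at the top tested concentration of 40 uM, 48 h exposure, cells seeded as for GI50 (3000/well OVCA, SW620, H460; 5000/well AGS).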

[11] = test system: NCI-H460; assay: Growth inhibition of human H460 cells at 40 uM after 48 hrs by MTT assay; format: functional, cell-based; in short: as §4
[12] = test system: SW-620; assay: Growth inhibition of human SW620 cells after 48 hrs by MTT assay; format: functional; conditions: SW-620, 48 h; in short: as §1
[13] = test system: NCI-H460; assay: Growth inhibition of human H460 cells after 48 hrs by MTT assay; format: functional; conditions: NCI-H460, 48 h; in short: as §1
[14] = test system: AGS; assay: Growth inhibition of human AGS cells at 40 uM after 48 hrs by MTT assay; format: functional, cell-based; in short: as §4
[15] = test system: OVCAR; assay: Growth inhibition of human OVCAR cells at 40 uM after 48 hrs by MTT assay; format: functional, cell-based; in short: as §4

SMILES: COc1cccc(-c2cc(-c3ccc(N)cc3)[nH]n2)c1
growth inhibition (GI) [14]: inactive
growth inhibition (GI) [15]: inactive
growth inhibition (GI) [10]: inactive
growth inhibition (GI) [11]: inactive

SMILES: COc1ccccc1-c1cc(-c2ccc(N)cc2)[nH]n1
GI50 [12]: 21.1 µM
growth inhibition (GI) [14]: inactive
growth inhibition (GI) [15]: inactive
growth inhibition (GI) [11]: inactive

SMILES: O=[N+]([O-])c1ccc(-c2cc(-c3ccc(C(F)(F)F)cc3)n[nH]2)cc1
growth inhibition (GI) [14]: inactive
growth inhibition (GI) [15]: inactive
growth inhibition (GI) [11]: inactive

SMILES: COc1cccc(-c2cc(-c3ccccc3-c3ccccc3)n[nH]2)c1
GI50 [1]: 7.5 µM
GI50 [4]: 5.8 µM
GI50 [13]: 8.7 µM
growth inhibition (GI) [10]: inactive

SMILES: COc1ccc(-c2cc(-c3ccccc3-c3ccccc3)n[nH]2)cc1
GI50 [1]: 0.79 µM
Activity [2]: Active
GI50 [12]: 0.89 µM
Activity [3]: 14.97%
GI50 [4]: 0.67 µM
inhibition [5]: Active
GI50 [13]: 0.73 µM
Activity [6]: Active
Activity [7]: Active
Activity [8]: 20.53%
Activity [9]: 32.05%

SMILES: COc1ccc(-c2cc(-c3ccc(N)cc3)[nH]n2)cc1
growth inhibition (GI) [14]: inactive
growth inhibition (GI) [15]: inactive
growth inhibition (GI) [10]: inactive
growth inhibition (GI) [11]: inactive

SMILES: Nc1ccc(-c2cc(-c3ccc(C(F)(F)F)cc3)n[nH]2)cc1
GI50 [4]: 18.6 µM
GI50 [13]: 21.5 µM
growth inhibition (GI) [14]: inactive
growth inhibition (GI) [10]: inactive

SMILES: O=[N+]([O-])c1ccc(-c2cc(-c3ccccc3)n[nH]2)cc1
GI50 [4]: 7.2 µM
GI50 [13]: 10.2 µM
growth inhibition (GI) [14]: inactive
growth inhibition (GI) [10]: inactive

SMILES: COc1ccc(-c2cc(-c3ccc(N)cc3)[nH]n2)cc1OC
growth inhibition (GI) [14]: inactive
growth inhibition (GI) [15]: inactive
growth inhibition (GI) [10]: inactive
growth inhibition (GI) [11]: inactive

SMILES: O=[N+]([O-])c1cccc(-c2cc(-c3ccccc3)n[nH]2)c1
GI50 [1]: 11.4 µM
GI50 [4]: 5.8 µM
GI50 [13]: 6.1 µM
growth inhibition (GI) [10]: inactive

SMILES: CN(C)c1ccc(-c2cc(-c3ccc(C(F)(F)F)cc3)n[nH]2)cc1
growth inhibition (GI) [14]: inactive
growth inhibition (GI) [10]: inactive
growth inhibition (GI) [11]: inactive

SMILES: O=[N+]([O-])c1ccc(-c2cc(-c3ccc(Cl)cc3)n[nH]2)cc1
GI50 [1]: 24.1 µM
GI50 [12]: 12.2 µM
GI50 [13]: 20.7 µM
growth inhibition (GI) [15]: inactive

SMILES: COc1ccc(-c2cc(-c3ccc(Cl)cc3)n[nH]2)cc1
GI50 [4]: 12.8 µM
GI50 [13]: 11.6 µM
growth inhibition (GI) [14]: inactive
growth inhibition (GI) [10]: inactive

SMILES: COc1ccc(-c2cc(-c3ccccc3)n[nH]2)cc1
GI50 [1]: 11.3 µM
GI50 [12]: 27.2 µM
GI50 [4]: 9.9 µM
GI50 [13]: 10.4 µM

SMILES: COc1ccccc1-c1cc(-c2ccccc2-c2ccccc2)n[nH]1
GI50 [4]: 14.2 µM
GI50 [13]: 9.1 µM
growth inhibition (GI) [14]: inactive
growth inhibition (GI) [10]: inactive

Further lines, with some results ahead:

GI50 [1]: 6.9 µM
GI50 [4]: 2.75 µM
inhibition [5]: Active
SMILES: FC(F)(F)c1ccc(-c2cc(-c3ccccc3-c3ccccc3)n[nH]2)cc1
Activity [2]: Active
Activity [3]: 11.43%
Activity [6]: Active
Activity [7]: Active
Activity [8]: 15.75%
Activity [9]: 23.51%
growth inhibition (GI) [10]: inactive
growth inhibition (GI) [11]: inactive

GI50 [1]: 7.5 µM
GI50 [12]: 10.6 µM
GI50 [4]: 5.8 µM
GI50 [13]: 4.6 µM
SMILES: Oc1ccccc1-c1cc(-c2ccccc2-c2ccccc2)n[nH]1

GI50 [1]: 13.1 µM
GI50 [12]: 23.5 µM
GI50 [4]: 10.8 µM
GI50 [13]: 8.9 µM
SMILES: O=[N+]([O-])c1ccc(-c2cc(-c3ccc4c(c3)OCO4)n[nH]2)cc1

GI50 [1]: 8.4 µM
GI50 [4]: 17.9 µM
GI50 [13]: 8.2 µM
SMILES: Nc1ccc(-c2cc(-c3ccccc3-c3ccccc3)n[nH]2)cc1
growth inhibition (GI) [10]: inactive

GI50 [1]: 9.2 µM
GI50 [12]: 25.9 µM
GI50 [4]: 6.2 µM
GI50 [13]: 6.9 µM
SMILES: Oc1ccc(-c2cc(-c3ccccc3-c3ccccc3)n[nH]2)cc1

GI50 [4]: 14 µM
SMILES: COc1ccc(-c2cc(-c3ccc(F)cc3)n[nH]2)cc1
growth inhibition (GI) [14]: inactive
growth inhibition (GI) [10]: inactive
growth inhibition (GI) [11]: inactive

GI50 [12]: 25.4 µM
GI50 [13]: 26.7 µM
SMILES: Nc1ccc(-c2cc(-c3ccccc3)n[nH]2)cc1
growth inhibition (GI) [14]: inactive
growth inhibition (GI) [15]: inactive

GI50 [12]: 26.4 µM
GI50 [4]: 28.9 µM
GI50 [13]: 17.9 µM
SMILES: COc1ccc(-c2cc(-c3ccc([N+](=O)[O-])cc3)[nH]n2)cc1OC
growth inhibition (GI) [14]: inactive

GI50 [4]: 20.7 µM
GI50 [13]: 27.1 µM
SMILES: COc1ccc(-c2cc(-c3ccc(Br)cc3)n[nH]2)cc1
growth inhibition (GI) [14]: inactive
growth inhibition (GI) [10]: inactive

GI50 [1]: 19 µM
GI50 [12]: 26.9 µM
GI50 [4]: 17.5 µM
GI50 [13]: 13.2 µM
SMILES: COc1ccc(-c2cc(-c3ccc4ccccc4c3)n[nH]2)cc1

GI50 [4]: 11.7 µM
GI50 [13]: 20.5 µM
SMILES: COc1ccccc1-c1cc(-c2ccc([N+](=O)[O-])cc2)[nH]n1
growth inhibition (GI) [14]: inactive
growth inhibition (GI) [10]: inactive

GI50 [1]: 14.8 µM
GI50 [12]: 11.2 µM
GI50 [4]: 22.8 µM
SMILES: COc1ccc(-c2cc(-c3ccc(C(F)(F)F)cc3)n[nH]2)cc1
growth inhibition (GI) [11]: inactive

GI50 [1]: 9.8 µM
GI50 [12]: 19.6 µM
GI50 [4]: 9.2 µM
GI50 [13]: 20.1 µM
SMILES: Oc1ccc(-c2cc(-c3ccc(C(F)(F)F)cc3)n[nH]2)cc1

GI50 [1]: 14.6 µM
GI50 [12]: 28.6 µM
GI50 [4]: 17.5 µM
SMILES: O=[N+]([O-])c1ccc(-c2cc(-c3ccc(Br)cc3)n[nH]2)cc1
growth inhibition (GI) [11]: inactive

GI50 [1]: 1.2 µM
GI50 [12]: 12.2 µM
GI50 [4]: 3.4 µM
GI50 [13]: 2.7 µM
SMILES: O=[N+]([O-])c1ccc(-c2cc(-c3ccccc3-c3ccccc3)n[nH]2)cc1

GI50 [12]: 14.3 µM
GI50 [4]: 27.3 µM
GI50 [13]: 18.3 µM
SMILES: COc1ccc(-c2cc(-c3ccc([N+](=O)[O-])cc3)[nH]n2)cc1
growth inhibition (GI) [14]: inactive

GI50 [4]: 19.1 µM
GI50 [13]: 11.2 µM
SMILES: COc1cccc(-c2cc(-c3ccc([N+](=O)[O-])cc3)[nH]n2)c1
growth inhibition (GI) [14]: inactive
growth inhibition (GI) [10]: inactive

GI50 [1]: 18.3 µM
GI50 [12]: 18.1 µM
SMILES: O=[N+]([O-])c1ccc(-c2cc(-c3ccc(F)cc3)n[nH]2)cc1
growth inhibition (GI) [15]: inactive
growth inhibition (GI) [11]: inactive
